{
  "source": "ChEMBL document CHEMBL1156973",
  "about": "“(-)-Carbodine: enantiomeric synthesis and in vitro antiviral activity against various strains of influenza virus including H5N1 (avian influenza) and novel 2009 H1N1 (swine flu)” (Bioorg Med Chem Lett, 2010)",
  "key": {"H5N1 subtype [1]": {"tested_on": "H5N1 subtype", "test": "Antiviral activity against Influenza A virus Gull/PA/4175/83/H5N1 infected MDCK cells after 42 to 46 hrs by neutral red dye uptake assay", "type": "functional, organism-based, Influenza A virus (A/gull/Pennsylvania/4175/83(H5N1))", "settings": "Influenza A virus, MDCK"}, "H5N1 subtype [2]": {"tested_on": "H5N1 subtype", "test": "Antiviral activity against Influenza A virus Hong Kong/213/2003/H5N1 infected MDCK cells after 42 to 46 hrs by neutral red dye uptake assay", "type": "functional, organism-based, Influenza A virus (A/Hong Kong/213/2003(H5N1))"}, "[3]": {"test": "Selectivity ratio of IC50 for MDCK cells to EC50 for Influenza A virus Duck/MN/1525/81/H5N1 by neutral red dye uptake assay", "type": "ADME, cell-based", "settings": "dog; for selectivity ratio: MDCK cells, read-out: Ratio IC50/EC50", "procedure,_shortened": "(§1)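 Neutral red uptake in MDCK cells: IC50 (50% inhibition of uninfected cells) divided by EC50 (50% inhibition of virus effect), both from replicate serial-dilution assays.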"}, "[4]": {"test": "Selectivity ratio of IC50 for MDCK cells to EC50 for inhibition of virus-induced cytopathic effect of Influenza A virus Gull/PA/4175/83/H5N1", "type": "cell-based", "settings": "dog, MDCK cells; read-out: Ratio IC50/EC50", "procedure,_shortened": "(§2)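 IC50 (50% inhibition of uninfected MDCK cells) divided by EC50 (concentration reducing virus-induced CPE by 50%, scored visually), both from replicate serial-dilution assays.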"}, "[5]": {"test": "Selectivity ratio of IC50 for MDCK cells to EC50 for Influenza A virus Hong Kong/213/2003/H5N1 by neutral red dye uptake assay", "type": "ADME, cell-based", "settings": "dog; for selectivity ratio: MDCK cells, read-out: Ratio IC50/EC50", "procedure,_shortened": "as §1"}, "[6]": {"test": "Selectivity ratio of IC50 for MDCK cells to EC90 for Influenza A virus Hong Kong/213/2003/H5N1 by virus yield reduction assay", "type": "ADME, cell-based", "settings": "dog, MDCK cells", "procedure,_shortened": "(§3)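 IC50 (50% inhibition of uninfected MDCK cells) divided by EC90 (concentration reducing the infectious virus titer by 90% in the yield reduction assay).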"}, "[7]": {"test": "Selectivity ratio of IC50 for MDCK cells to EC50 for inhibition of virus-induced cytopathic effect of Influenza A virus Vietnam/1203/ 2004H/H5N1", "type": "cell-based", "settings": "dog, MDCK cells; read-out: Ratio IC50/EC50", "procedure,_shortened": "as §2"}, "[8]": {"test": "Selectivity ratio of IC50 for MDCK cells to EC50 for Influenza A virus Vietnam/1203/ 2004H/H5N1 by neutral red dye uptake assay", "type": "ADME, cell-based", "settings": "dog, MDCK cells; read-out: Ratio IC50/EC50", "procedure,_shortened": "as §1"}, "Influenza A virus [9]": {"tested_on": "Influenza A virus", "test": "Antiviral activity against Influenza A virus California/07/2009 /H1N1 infected MDCK cells assessed as inhibition of virus-induced cytopathic effect after 3 days", "type": "functional, organism-based, A/California/07/2009(H1N1)", "settings": "Influenza A virus, A/California/07/2009(H1N1), MDCK, 72 h"}, "Influenza A virus [10]": {"tested_on": "Influenza A virus", "test": "Antiviral activity against Influenza A virus California/07/2009 /H1N1 infected MDCK cells after 3 days by virus yield reduction assay", "type": "functional, A/California/07/2009(H1N1)", "settings": "Influenza A virus, A/California/07/2009(H1N1), MDCK, 72 h"}, "[11]": {"tested_on": "Influenza A virus (A/Puerto Rico/8/1934(H1N1))", "test": "Antiviral activity against Influenza A virus Solomon Islands/03/2006/H1N1 infected MDCK cells after 42 to 46 hrs by neutral red dye uptake assay", "type": "functional, organism-based, Influenza A virus (A/Solomon Islands/3/2006(H1N1))", "procedure,_shortened": "(§4)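 Triplicate MDCK wells got serial compound dilutions, then ≤300 CCID50 of virus, with the same inoculum for all replicates. Antiviral effect was read by neutral red dye uptake. EC50 is the concentration giving 50% inhibition of the virus effect, as the mean of triplicates.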"}, "Influenza A virus [12]": {"tested_on": "Influenza A virus", "test": "Antiviral activity against Influenza A virus Wisconsin/67/2005/H3N2 infected MDCK cells after 42 to 46 hrs by neutral red dye uptake assay", "type": "functional, organism-based, Influenza A virus (A/Wisconsin/67/2005(H3N2))", "procedure,_shortened": "as §4"}, "Influenza A virus [13]": {"tested_on": "Influenza A virus", "test": "Antiviral activity against Influenza A virus Wisconsin/67/2005/H3N2 infected MDCK cells after 3 days by virus yield reduction assay", "type": "functional, Influenza A virus (A/Wisconsin/67/2005(H3N2))", "settings": "Influenza A virus, MDCK, 72 h", "procedure,_shortened": "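Yield reduction assay: MDCK cells got serial compound dilutions and ≤300 CCID50 virus, in triplicate. Progeny virus was titrated. EC90 is the concentration reducing the infectious titer by 90%, as the mean of triplicates.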"}, "Influenza B virus": {"tested_on": "Influenza B virus", "test": "Antiviral activity against Influenza B virus Malaysia/2506/2004 infected MDCK cells after 42 to 46 hrs by neutral red dye uptake assay", "type": "functional, organism-based, B/Malaysia/2506/2004", "settings": "Influenza B virus, B/Malaysia/2506/2004, MDCK", "procedure,_shortened": "as §4"}, "[14]": {"test": "Selectivity ratio of IC50 for MDCK cells to EC50 for inhibition of virus-induced cytopathic effect of Influenza A virus California/07/2009 /H1N1", "type": "cell-based", "settings": "dog, MDCK cells; read-out: Ratio IC50/EC50", "procedure,_shortened": "as §2"}, "[15]": {"test": "Selectivity ratio of IC50 for MDCK cells to EC50 for Influenza A virus California/07/2009 /H1N1 by neutral red dye uptake assay", "type": "ADME, cell-based", "settings": "dog, MDCK cells; read-out: Ratio IC50/EC50", "procedure,_shortened": "as §1"}, "[16]": {"test": "Selectivity ratio of IC50 for MDCK cells to EC90 for Influenza A virus Solomon Islands/03/2006/H1N1 by virus yield reduction assay", "type": "ADME, cell-based", "settings": "dog, MDCK cells", "procedure,_shortened": "as §3"}, "H5N1 subtype [17]": {"tested_on": "H5N1 subtype", "test": "Antiviral activity against Influenza A virus Gull/PA/4175/83/H5N1 infected MDCK cells assessed as inhibition of virus-induced cytopathic effect after 3 days", "type": "functional, organism-based, Influenza A virus (A/gull/Pennsylvania/4175/83(H5N1))", "settings": "Influenza A virus, MDCK, 72 h"}},
  "data": [
    {"smiles": "Nc1ccn([C@@H]2C[C@H](CO)[C@@H](O)[C@H]2O)c(=O)n1", "values": [
      {"measurement": "EC50", "setting": "H5N1 subtype [1]", "result": 1, "unit": "µM"},
      {"measurement": "EC50", "setting": "H5N1 subtype [2]; mdck", "result": 0.8, "unit": "µM"},
      {"measurement": "Ratio IC50/EC50", "setting": "[3]; mdck", "result": "> 207"},
      {"measurement": "selectivity ratio", "setting": "[4]", "result": "> 518"},
      {"measurement": "Ratio IC50/EC50", "setting": "[5]; mdck", "result": "> 518"},
      {"measurement": "selectivity ratio", "setting": "[6]", "result": "> 197"},
      {"measurement": "selectivity ratio", "setting": "[7]", "result": "> 518"},
      {"measurement": "selectivity ratio", "setting": "[8]", "result": "> 276"},
      {"measurement": "EC50", "setting": "Influenza A virus [9]", "result": 1.3, "unit": "µM"},
      {"measurement": "EC90", "setting": "Influenza A virus [10]", "result": 3.8, "unit": "µM"},
      {"measurement": "EC50", "setting": "[11]; mdck", "result": 0.6, "unit": "µM"},
      {"measurement": "EC50", "setting": "Influenza A virus [12]; mdck", "result": 2, "unit": "µM"},
      {"measurement": "EC90", "setting": "Influenza A virus [13]", "result": 2.5, "unit": "µM"},
      {"measurement": "EC50", "setting": "Influenza B virus", "result": 0.8, "unit": "µM"},
      {"measurement": "selectivity ratio", "setting": "[14]", "result": "> 318"},
      {"measurement": "selectivity ratio", "setting": "[15]", "result": "> 259"},
      {"measurement": "selectivity ratio", "setting": "[16]", "result": "> 318"},
      {"measurement": "EC50", "setting": "H5N1 subtype [17]", "result": 0.8, "unit": "µM"}
    ]},
    {"smiles": "Nc1ccn([C@H]2C[C@@H](CO)[C@H](O)[C@@H]2O)c(=O)n1", "values": [
      {"measurement": "EC50", "setting": "H5N1 subtype [1]", "result": "> 41", "unit": "µM"},
      {"measurement": "EC50", "setting": "H5N1 subtype [2]; Influenza A virus, MDCK", "result": "> 41", "unit": "µM"},
      {"measurement": "selectivity ratio", "setting": "[3]", "result": 1},
      {"measurement": "selectivity ratio", "setting": "[4]", "result": "< 10"},
      {"measurement": "selectivity ratio", "setting": "[5]", "result": "< 10"},
      {"measurement": "selectivity ratio", "setting": "[6]", "result": "< 10"},
      {"measurement": "selectivity ratio", "setting": "[7]", "result": "< 10"},
      {"measurement": "selectivity ratio", "setting": "[8]", "result": "< 10"},
      {"measurement": "EC50", "setting": "Influenza A virus [9]", "result": "> 414", "unit": "µM"},
      {"measurement": "EC90", "setting": "Influenza A virus [10]", "result": "> 414", "unit": "µM"},
      {"measurement": "EC50", "setting": "[11]; Influenza A virus, MDCK", "result": "> 41", "unit": "µM"},
      {"measurement": "EC50", "setting": "Influenza A virus [12]; Influenza A virus, MDCK", "result": "> 41", "unit": "µM"},
      {"measurement": "EC90", "setting": "Influenza A virus [13]", "result": "> 41", "unit": "µM"},
      {"measurement": "EC50", "setting": "Influenza B virus", "result": "> 41", "unit": "µM"},
      {"measurement": "selectivity ratio", "setting": "[14]", "result": 1},
      {"measurement": "selectivity ratio", "setting": "[15]", "result": 1},
      {"measurement": "selectivity ratio", "setting": "[16]", "result": "< 10"},
      {"measurement": "EC50", "setting": "H5N1 subtype [17]", "result": "> 41", "unit": "µM"}
    ]},
    {"smiles": "NC(=O)c1ncn([C@@H]2O[C@H](CO)[C@@H](O)[C@H]2O)n1", "note": "[RIBAVIRIN]", "values": [
      {"measurement": "EC50", "setting": "H5N1 subtype [1]", "result": 27.4, "unit": "µM"},
      {"measurement": "EC50", "setting": "H5N1 subtype [2]; Influenza A virus, MDCK", "result": 9.4, "unit": "µM"},
      {"measurement": "selectivity ratio", "setting": "[3]", "result": "> 40"},
      {"measurement": "selectivity ratio", "setting": "[4]", "result": "> 55"},
      {"measurement": "selectivity ratio", "setting": "[5]", "result": "> 139"},
      {"measurement": "selectivity ratio", "setting": "[6]", "result": "> 78"},
      {"measurement": "selectivity ratio", "setting": "[7]", "result": "> 156"},
      {"measurement": "selectivity ratio", "setting": "[8]", "result": "> 94"},
      {"measurement": "EC50", "setting": "Influenza A virus [9]", "result": 11.2, "unit": "µM"},
      {"measurement": "EC90", "setting": "Influenza A virus [10]", "result": 13, "unit": "µM"},
      {"measurement": "EC50", "setting": "[11]; Influenza A virus, MDCK", "result": 25.1, "unit": "µM"},
      {"measurement": "EC50", "setting": "Influenza A virus [12]; Influenza A virus, MDCK", "result": 20.2, "unit": "µM"},
      {"measurement": "EC90", "setting": "Influenza A virus [13]", "result": 21.7, "unit": "µM"},
      {"measurement": "EC50", "setting": "Influenza B virus", "result": 19.5, "unit": "µM"},
      {"measurement": "selectivity ratio", "setting": "[14]", "result": "> 117"},
      {"measurement": "selectivity ratio", "setting": "[15]", "result": "> 68"},
      {"measurement": "selectivity ratio", "setting": "[16]", "result": "> 49"},
      {"measurement": "EC50", "setting": "H5N1 subtype [17]", "result": 23.6, "unit": "µM"}
    ]}
  ]
}
